# Test system: Platelet
# Test: Ratio of picotamide IC50 to compound IC50 for rat platelet rich plasma assessed as inhibition of ADP-induced platelet aggregation
# Assay type: functional
row,SMILES,Ratio IC50
1,COc1ccc(C(=O)Nc2ccccc2Cc2ccccc2)cc1C(=O)Nc1ccccc1Cc1ccccc1,10

# Test system: not listed separately
# Test: Antiplatelet activity against rat platelet rich plasma assessed as inhibition of ADP-induced platelet aggregation after 2 mins by Born test method
# Assay type: functional
# Summary of the method: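 Rat blood was collected into 3.8% sodium citrate (1:9, v/v). Platelet-rich plasma was obtained by centrifugation at room temperature for 10 min (500–800 rpm). Platelet-poor plasma, made by spinning PRP at room temperature for 15 min (3000 rpm), set zero. Compound was incubated with PRP for 2 min, then aggregation was stimulated with ADP and read on an aggregometer. Results are given as percentage inhibition and IC50.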
row,SMILES,IC50 [µM]
1,COc1ccc(C(=O)Nc2ccccc2F)cc1C(=O)Nc1ccccc1F,0.86
2,COc1ccc(C(=O)Nc2ccccc2I)cc1C(=O)Nc1ccccc1I,0.3
3,COc1ccc(C(=O)Nc2ccccc2Cc2ccccc2)cc1C(=O)Nc1ccccc1Cc1ccccc1,0.02
4,COc1ccc(C(=O)Nc2ccccc2CC#N)cc1C(=O)Nc1ccccc1CC#N,0.59
5,COc1cccc(NC(=O)c2ccc(OC)c(C(=O)Nc3cccc(OC)c3)c2)c1,0.49
6,CCOc1cccc(NC(=O)c2ccc(OC)c(C(=O)Nc3cccc(OCC)c3)c2)c1,0.81
7,COc1ccc(C(=O)NCc2ccccc2)cc1C(=O)NCc1ccccc1,0.58
8,COc1ccc(C(=O)NCCc2ccccc2)cc1C(=O)NCCc1ccccc1,0.24
9,COc1ccc(C(=O)NCc2cccnc2)cc1C(=O)NCc1cccnc1 [PICOTAMIDE],0.76

# Now from value to compound:
row,IC50 [µM],SMILES
1,0.66,COc1ccc(C(=O)Nc2ccccc2Br)cc1C(=O)Nc1ccccc1Br
2,0.6,COc1ccc(C(=O)Nc2ccc(F)cc2)cc1C(=O)Nc1ccc(F)cc1
3,0.51,COc1ccc(C(=O)Nc2ccc(Br)cc2)cc1C(=O)Nc1ccc(Br)cc1
4,0.49,COc1ccc(C(=O)Nc2ccc(I)cc2)cc1C(=O)Nc1ccc(I)cc1
5,0.75,COc1ccc(C(=O)Nc2ccc([N+](=O)[O-])cc2)cc1C(=O)Nc1ccc([N+](=O)[O-])cc1
6,0.64,COc1ccc(C(=O)Nc2ccc(C)cc2)cc1C(=O)Nc1ccc(C)cc1
7,0.67,COc1ccc(C(=O)Nc2ccc(C(C)=O)cc2)cc1C(=O)Nc1ccc(C(C)=O)cc1
8,0.49,CCCCOc1ccc(NC(=O)c2ccc(OC)c(C(=O)Nc3ccc(OCCCC)cc3)c2)cc1
9,0.77,COc1ccc(C(=O)Nc2ccccc2)cc1C(=O)Nc1ccccc1

# From ChEMBL document CHEMBL2157900, “Design, synthesis and in vitro activities on anti-platelet aggregation of 4-methoxybenzene-1,3-isophthalamides” (Bioorg Med Chem Lett, 2012)
